Hits are enriched below; roughly 1.7% of the tested compounds scored in any of these assays.
Cneo AK release = causes C. neoformans cell lysis | adenylate kinase release luminescence, 4 h; normalised: neutral wells 0, clomiphene wells 100 | lysis activity, % at 15 µM | 360,000 tested, 0.2% active;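 active = mean lysis activity across replicates of at least 80%, whatever share of replicates individually reach that level; inactive = mean lysis activity below 80%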
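Assay system: log-phase C. neoformans yeast / Quantity: yeast cell density of 5 × 10^6 cells/mL / Medium: fresh YPD growth medium / Compound: single dose / Timing: static 4 h at 37 °C with compound, 1 h detection / Measured by: adenylate kinase release luminescence / Read-out: lysis from increased AK signal / Benchmarks: Clomiphene as positive lysis control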
Ecoli rRNA inh = inhibitors of bacterial rRNA selective over humanized ribosomes; GFP signal change (wild-type ribosome), % (concentration not given with the values); E. coli WT GFP vs humanized-ribosome RFP mutants, fluorescence, 24 h; stronger effect = lower value; DMSO median 0, no signal -100; 350,000 tested, 1.6% active;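 active = significant combined selectivity score with lowered wild-type GFP, culture density cut under 30%, mutant RFP and density less affected; inactive = any of these conditions unmet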
CFTR F508del cor = CFTR F508del correction in bronchial cells; CFBE cells, YFP halide quenching; stimulated with forskolin plus potentiator P3; % fluorescence drop versus neutral controls; activity (quench increase), % at 7.58 µM; 350,000 tested, 0.36% active;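 active = mean added fluorescence quench of at least 8% versus neutral control, with both replicates also reaching 8%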;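 note: cells transiently co-express mutant CFTR-F508del with the halide-sensitive YFP; corrector assay measuring rescue of mutant channel to the surface after 24 h compound exposure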
CaV13 FRET inh = Disruptors of the CACNA1D IQ motif to Ca2+-dependent inactivation inhibitor domain association, primary screening, Förster resonance energy transfer in intact living … | HEK cells, CFP/YFP FRET ICDI-IQ, plate reader, 10 min; percent FRET-ratio fall versus neutral wells | inhibition, % at 12.3 µM | 340,000 tested, 0.098% active;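 active = mean replicate inhibition of at least 30% and at least 1% of replicates passing that level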
Large screens that a line does not name were inactive; ! = not confirmed by another sample.

Cc1cc(/C=C2/NC(=O)NC2=O)c(C)n1-c1ccncc1	Ecoli rRNA inh -27.5
CCOC(=O)c1cccc(NC(=O)CCc2ccccc2)c1	none
CN(C)c1ccc(C=C2C=Cc3ccccc32)cc1	none
CCCN(C)C[C@@H]1OCCCC[C@@H](C)Oc2ccc(NC(=O)NC(C)C)cc2C(=O)N([C@@H](C)CO)C[C@@H]1C	none (no result: CaV13 FRET inh)
C[C@H](CO)N1C[C@H](C)[C@@H](CN(C)C)Oc2cc(C#Cc3cccc(F)c3)ccc2S1(=O)=O	none (no result: CaV13 FRET inh)
C[C@H](CO)N1C[C@H](C)[C@H](CN(C)S(=O)(=O)c2ccccc2F)Oc2cc(-c3ccccc3)ccc2S1(=O)=O	none (no result: CaV13 FRET inh)
O=C(CNC(=S)N(Cc1ccc(F)cc1)C1CCCCC1)NCC1CCCO1 (stereo not drawn)	none (no result: Cneo AK release)
COc1ccc(Cl)cc1NC(=O)CN(C)CC(=O)Nc1cccc(S(=O)(=O)N2CCCC2)c1	none
C[C@H](CO)N1C[C@H](C)[C@@H](CN(C)Cc2ccc(C(F)(F)F)cc2)Oc2ccc(NC(=O)CCC(F)(F)F)cc2CC1=O	none (no result: CaV13 FRET inh)
Cc1cccc2c1NC(=O)C2=Nc1ccc(Cl)cc1	Ecoli rRNA inh -19.4
Cc1nc(SCC(=O)NCCc2ccc(Cl)cc2)nc(C)c1C	Ecoli rRNA inh -28 (no result: Cneo AK release)
CCN1CCN(C2=C(NS(=O)(=O)c3ccc(NC(C)=O)cc3)C(=O)c3ccccc3C2=O)CC1	none
CCN(CC)CC(C)(C)C(=O)/C=C/c1ccc(/C=C/C(=O)C(C)(C)CN(CC)CC)cc1	Ecoli rRNA inh -14 (no result: Cneo AK release)
COC(=O)c1ccc(COc2ccc(/C=N/NC(N)=S)cc2)o1	Ecoli rRNA inh -28.6 (no result: CFTR F508del cor)
CS(=O)(=O)c1sc(C#N)c2c1C(=O)CC(c1ccccc1)C2 (stereo not drawn)	Ecoli rRNA inh -26
Cc1ccc(-c2c[n+](CC(=O)c3cccs3)c3n2CCC3)cc1	Ecoli rRNA inh -44 (no result: Cneo AK release)
O=C(NC(=S)Nc1cc(Cl)ccc1N1CCOCC1)c1ccccc1[N+](=O)[O-]	Cneo AK release 340 (no result: CaV13 FRET inh)
COC(=O)c1cc2c(c3c4cc(F)ccc4n(C(=O)c4ccccc4)c13)C(=O)N(Cc1ccco1)C2	none (no result: Cneo AK release)
C[C@H](CO)N1C[C@H](C)[C@H](CN(C)S(=O)(=O)c2cccs2)OCCCC[C@H](C)Oc2ccc(NC(=O)CCC(F)(F)F)cc2C1=O	none (no result: CaV13 FRET inh)
O=C1NC[C@@H](CCCCN2C[C@H](Cc3ccccc3)N(CC3CCCCC3)C(=O)C2=O)N(CCc2ccc(O)cc2)C1=O	none (no result: Cneo AK release)
O=C(O)c1c(-c2ccccc2)oc2ccc(O)cc12	none
CCCC/C(O)=C1\C(=O)CCCC1=NCCc1c(C)[nH]c2ccccc12	Ecoli rRNA inh -23 (no result: Cneo AK release)
Cc1ccc(NC(C)C(=O)N/N=C/c2ccc([N+](=O)[O-])s2)cc1 (stereo not drawn)	Ecoli rRNA inh -22
COCC#Cc1ccc2c(c1)O[C@@H](CN(C)C(=O)C1CC1)[C@@H](C)CN([C@H](C)CO)S2(=O)=O	none (no result: CaV13 FRET inh)
CC(=O)N(C)C[C@@H]1Oc2ncc(-c3cccc(F)c3)cc2C(=O)N([C@H](C)CO)C[C@@H]1C	none (no result: CaV13 FRET inh)
Nc1[nH]n2c(=O)cc(-c3ccccc3)nc2c1N=Nc1ccccc1	none (no result: Ecoli rRNA inh, CFTR F508del cor)
O=C(NCCCN1CCOCC1)c1sc2cc(Cl)ccc2c1Cl	CFTR F508del cor 11 (no result: Cneo AK release)
COc1cc(Br)c(CNc2cc(C)ccc2C)cc1OC	Ecoli rRNA inh -24.1
CCCC(=O)Nc1ccc(Cl)c(NC(=S)NC(=O)c2ccco2)c1	Ecoli rRNA inh -16 (no result: Cneo AK release, CFTR F508del cor)
CCOc1ccc2ccc(OCC)c(/C=N/n3cnnc3)c2c1	Ecoli rRNA inh -27
COc1ccc(-c2csc(NC(=O)CCNC(=O)c3ccco3)n2)cc1	none
Cc1ccc(S(=O)(=O)Oc2cccc(/C=N/Nc3ccc(C(=O)O)cc3)c2)cc1	Ecoli rRNA inh -28
Cn1cnc(S(=O)(=O)Nc2ccc(OC(F)(F)F)cc2)c1	CaV13 FRET inh active (no result: Cneo AK release)
O=[N+]([O-])c1ccc(-c2cn(-c3ccc(Cl)cc3)cn2)cc1	none (no result: Cneo AK release)
C[C@H](CO)N1C[C@H](C)[C@@H](CN(C)C(=O)NC2CCCCC2)Oc2ccc(NC(=O)Cc3cn(C)c4ccccc34)cc2C1=O	none (no result: CaV13 FRET inh)
CC(=O)N1CCN(c2cc(N3CCCC3)c(F)cc2[N+](=O)[O-])CC1	Ecoli rRNA inh -19
N#Cc1cccc(C#N)c1Oc1ccc(S(=O)(=O)Nc2ccc(Cl)cc2)cc1	Ecoli rRNA inh -38 (no result: Cneo AK release)
Cc1noc(C)c1NC(=O)Nc1cccc2c1O[C@H](CN(C)C(=O)NC1CCCCC1)[C@H](C)CN([C@@H](C)CO)C2=O	none (no result: CaV13 FRET inh)
Cc1ccc(N=C2C(=O)Nc3c(C)cccc32)cc1	none
CO[C@@H]1CN(C)C(=O)c2ccc(NC(C)=O)cc2OC[C@@H](C)N(C(=O)c2ccc(F)cc2)C[C@@H]1C	none (no result: CaV13 FRET inh)
CC(C)NC(=O)Nc1ccc2c(c1)C(=O)N([C@@H](C)CO)C[C@@H](C)[C@@H](CN(C)C(=O)NC1CCCCC1)OCCCC[C@H](C)O2	Cneo AK release 92 (no result: CaV13 FRET inh)
COc1cc(C2CC(=O)Oc3ccc(C(C)(C)C)cc32)cc(OC)c1OC (stereo not drawn)	none
Cc1ccccc1S(=O)(=O)N1CC(=O)N2[C@H](C1)[C@H](c1ccc(C#CCC(C)C)cc1)[C@@H]2CO	none (no result: Cneo AK release, CaV13 FRET inh)
CCNC(=O)C[C@@H]1CC[C@H](NC(=O)NC2CCCCC2)[C@@H](CO)O1	none (no result: CaV13 FRET inh)
O=C1NC(=S)SC1=Cc1ccc2c(c1)OCO2	none
O=C1N/C(=N/S(=O)(=O)Cc2ccccc2)S/C1=C/c1ccc2c(c1)OCO2	Ecoli rRNA inh -40
COc1ccc(Cl)cc1C(=O)NC(=S)Nc1ccccc1N1CCOCC1	none (no result: CaV13 FRET inh)
O=C(NNC(=O)c1cc(-c2ccccc2)nc2ccccc12)Nc1cccc(Cl)c1	none (no result: Ecoli rRNA inh, CFTR F508del cor, CaV13 FRET inh)
COc1ccc2c3c(n(C)c2c1)[C@H](CO)N(Cc1ccncc1)CC31CCN(C(=O)C2CCCCC2)CC1	none (no result: Cneo AK release, CaV13 FRET inh)
CCCN1C(=O)C(O)(C2CC(=O)CC(C)(C)O2)c2ccccc21 (stereo not drawn)	Cneo AK release 126 (no result: Ecoli rRNA inh, CFTR F508del cor)
C=C1C(=O)[C@]23C[C@H]1CC[C@H]2[C@]1(C)[C@@H](OC(C)=O)CC[C@@](C)(C(=O)O)[C@H]1C[C@@H]3O	CFTR F508del cor 8.6
O=C([C@@H]1[C@@H](CO)[C@@H]2Cn3c(cccc3=O)[C@H]1N2Cc1cccc(Cl)c1)N1CCCCC1	none (no result: CaV13 FRET inh)
COc1ccc2c3c(n(C)c2c1)[C@@H](CO)N(C(=O)c1cccc(F)c1)CC31CCN(C(=O)c2cccc(F)c2)CC1	none (no result: Cneo AK release, CaV13 FRET inh)
C[C@@H]1CN([C@@H](C)CO)C(=O)c2cc(NC(=O)C3CCCCC3)ccc2O[C@@H](C)CCCCO[C@@H]1CN(C)C(=O)NC1CCCCC1	Cneo AK release 97 (no result: CaV13 FRET inh)
Cc1ccc2[nH]c(=O)c(CN(CCCN(C)C)C(=S)NCCc3ccccc3)cc2c1	Ecoli rRNA inh -36.5 (no result: Cneo AK release)
O=C(NNC(=O)c1cc(-c2cccnc2)nc2ccccc12)Nc1ccc(Cl)cc1	Ecoli rRNA inh -29.3 (no result: Cneo AK release)
CN(CC(=O)Nc1cccc(F)c1)C(=O)CCCc1c[nH]c2ccccc12	Ecoli rRNA inh -26
O=Cc1cc(N=Nc2ccc(S(=O)(=O)O)cc2)ccc1O	Ecoli rRNA inh -20.4 (no result: Cneo AK release)
CCOC(=O)c1cnc2c(cnn2C)c1NCc1ccc(OC)cc1	Ecoli rRNA inh -19
CCn1c(=S)sc2c(=O)n(-c3ccccc3)c(=S)[nH]c21	Ecoli rRNA inh -30 (no result: Cneo AK release)
COCC(=O)Nc1ccc2c(c1)C(=O)N(C)C[C@@H](OC)[C@H](C)CN(Cc1cncnc1)[C@@H](C)CO2	none (no result: CaV13 FRET inh)
Fc1ccc(-n2cc(CNCCc3cccnc3)c(-c3ccccc3Cl)n2)cc1	Ecoli rRNA inh -40 (no result: Cneo AK release)
CC(=O)Nc1ccc2c(c1)C(=O)N(C)[C@@H]1CC[C@@H](CC(=O)NCc3ccccc3Cl)O[C@@H]1CO2	none (no result: CaV13 FRET inh)
